Source: PubChem (SRMLSC)
HUVEC prolif 384: inhibitors of human endothelial cell proliferation | HUVEC proliferation, CellTiter-Glo luminescence, 72 h; hits give low values | viability, % at 10 µM (by protocol) | hit rate 1.1% among 86,000;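 active means viability at or below 30%; inactive means viability above 30%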;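 further: 100% = median luminescence of DMSO-only cell control wells on each plate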
bCat KO growth: beta-catenin-lacking colon tumor cell growth suppression; HCT116 beta-catenin knockout viability, CellTiter-Glo, 60 h; hits give low values; viability, % at 10 µM; hit rate 1.5% among 140,000; AID 818;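 active means viability at or under a set limit, the compound median less 4 SD, cut at about 6% in these data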;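 further: 0% = Hyamine 1622 control at 20 µM and 100% = untreated cell control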
Lung fibro prol: blocks proliferation of human lung fibroblasts | LL 47 human lung fibroblast viability, ATP luminescence; hits give low values | viability, % at 10 µM | hit rate 1.1% among 85,000;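 active means viability at or below 50% in the single dose screen; inactive means viability above 50%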;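 further: compound exposure lasted 72 h before the ATP readout; 100% = median luminescence of untreated cell-only wells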
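Material: human LL 47 lung fibroblast cells; quantity: 1,150 cells/well; medium: IMEM plus 15% FBS; doses: 0.1% DMSO in all compound wells; timing: overnight attachment after seeding, then 72 h compound exposure at 37 °C; detection: CellTiter-Glo luminescence; measure: % viability of median cell-only signal; controls: cell-only wells, no compound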
H69AR growth 86K: blocks growth of human H69AR lung tumor cells; H69AR lung tumor viability, ATP luminescence, 72 h; hits give low values; viability, % at 10 µM; hit rate 6% among 85,000;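 active means viability at or below 40%; inactive means viability above 40%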;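 further: multidrug resistant small cell line overexpressing MRP-1 efflux transporter; 100% = mean luminescence of untreated control wells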
PTEN del growth: growth suppressors of cells with PTEN tumor suppressor deletion; HCT116 PTEN-null viability, CellTiter-Glo, 60 h; hits give low values; viability, % at 10 µM; hit rate 1.2% among 140,000;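 active means viability at or below a set limit, 4 SD under the median of all tested compounds, cut at about 3.7% in these data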;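 further: PTEN knockout HCT116 line with beta catenin targeted HCT116 as companion control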
* marks the source's active call; other numbers are inactive results; . = not tested or not shown. Only a selection was taken, and hits are over-represented in it overall.

SMILES	HUVEC prolif 384	bCat KO growth	Lung fibro prol	H69AR growth 86K	PTEN del growth
Cc1cc(NC(=O)CSc2ccc(-c3nc4cc(C)c(C)cc4[nH]3)cn2)no1	50.5	92.6	52.4	64.5	89.2
Cn1nnnc1SCc1ccc([N+](=O)[O-])cc1	.	98.0	.	.	101.7
COc1ccc(C(=O)NCc2nnc(SCC(=O)Nc3nc4ccccc4s3)o2)cc1OC	.	92.9	.	.	92.6
Cn1ncc2c(NNC(=O)c3ccc(Cl)cc3Cl)ncnc21	.	81.4	.	.	85.5
COC(=O)c1ccc2c(=O)n(CC3CCCO3)c(SCC(=O)Nc3ccccc3Cl)nc2c1 (stereo unspecified)	46.9	2.5*	80.2	8.2*	2.2*
CC(OC(=O)c1nn(C(C)C)c(=O)c2ccccc12)C(=O)Nc1ncc(Cl)cc1Cl (stereo unspecified)	.	105.0	.	.	98.3
Cc1cccc(NC(=O)/C=C/c2ccc([N+](=O)[O-])s2)c1	.	2.8*	.	.	1.1*
Cc1nc([N+](=O)[O-])nn1C12CC3CC(CC(Cl)(C3)C1)C2	.	89.5	.	.	98.0
Cc1cc2nc(C3CCN(CC4COc5ccccc5O4)CC3)[nH]c2cc1C (stereo unspecified)	5.9*	58.3	91.4	33.1*	66.7
COc1ccc(Cl)cc1C(=O)NCCN(C)C	93.6	100.5	98.5	93.0	100.6
Cc1nc(N2CCN(C(=O)c3ccc(Cl)cc3)CC2)c(C#N)c2c1COC(C)(C)C2	99.3	65.8	94.7	37.4*	70.2
CCOc1ccc2ccccc2c1/C=N/NC(=O)CNC(=O)C(c1ccccc1)c1ccccc1	.	77.9	.	.	73.9
Cn1cc(/C=N/n2cnc3scc(-c4ccccc4)c3c2=O)c2ccccc21	38.4	13.7	50.6	28.3*	12.2
c1cc2c(cc1C1CCCCC1)c1c3n2CCN=C3CCC1	2.1*	2.1*	66.5	0.2*	9.7
COC(=O)C1=C(C)N(c2ccc(S(N)(=O)=O)cc2)C(=O)C1	.	92.7	.	.	92.5
CCc1ccc(C(=O)CN2CCSC2=N)cc1	.	77.8	.	.	73.0
COc1cccc(N2CCN(c3ncnc4c3[nH]c3ccccc34)CC2C)c1 (stereo unspecified)	.	4.7*	.	.	7.0
CCOc1ccc(C2=Nn3c(nnc3-c3ccc(OC)cc3)SC2)cc1	48.9	22.0	49.5*	14.1*	20.4
O=C(c1cc(-c2cccnc2)nc2ccc(Br)cc12)N1CCN(c2ncccn2)CC1	51.0	51.3	80.1	5.3*	51.8
CSc1nsc(SCC(=O)Nc2nc3ccc(C)cc3s2)n1	.	97.3	.	.	103.3
CCOC(=O)C1CCCN(Cc2ccc(OCC)cc2)C1 (stereo unspecified)	91.7	96.0	89.1	89.2	102.4
CCCc1nc(SCC(=O)Nc2cc(C)on2)c2ccccc2n1	84.1	79.9	83.6	32.3*	72.5
O=C(NCCc1ccccc1)C(c1cccs1)N(C(=O)CCl)c1ccc(Cl)cc1 (stereo unspecified)	.	1.1*	.	.	0.8*
CCOc1cc(CNCCO)cc(Br)c1OCc1ccccc1Cl	.	1.2*	.	.	1.4*
CCCCNC(=O)CNC(=S)N(Cc1cc(OC)c(OC)c(OC)c1)C1CCCC1	.	96.5	.	.	90.2
SMILES	HUVEC prolif 384	bCat KO growth	Lung fibro prol	H69AR growth 86K	PTEN del growth
N=C1C(c2nc3ccccc3[nH]2)=C(O)CN1c1ccccc1	94.4	78.2	94.4	32.5*	70.5
CN1CCN(Cc2nc3ccccc3c(=O)n2Cc2nc(-c3ccc4ccccc4c3)cs2)CC1	.	0.8*	.	.	0.7*
O=C1Nc2ccccc2SC(c2ccccc2)C1O (stereo unspecified)	91.5	97.7	93.2	94.9	103.0
c1ccc(-c2cc3c(N4CCOCC4)ncnc3s2)cc1	72.6	87.6	.	30.9*	72.1
Cc1ccc(NC(=O)/C=C/c2ccc([N+](=O)[O-])s2)cc1	.	8.5	.	.	3.9
Cc1ccccc1C(=O)Nc1cccc(NC(=O)c2ccc(-c3ccc(Br)cc3)o2)c1	64.4	3.7*	52.0	21.5*	5.2
O=C(Nc1ccc2nc(-c3ccc(Br)o3)[nH]c2c1)c1ccco1	69.1	103.6	114.3	51.2	92.5
O=C(NC1CCCCCC1)C1CCN(S(=O)(=O)c2ccc(F)cc2)CC1	105.5	78.0	91.5	31.9*	83.1
Cc1cc(Cl)cc(Cl)c1CNc1c([N+](=O)[O-])c(=O)oc2ccccc12	.	90.3	.	.	86.9
O=C(NS(=O)(=O)Oc1cccc(Cl)c1Cl)OC[C@@H]1CCCN2CCCCC12 (stereo partly specified)	.	81.1	.	.	94.8
O=C1/C(=C/c2cccnc2)Oc2cc(OS(=O)(=O)c3ccccc3)ccc21	90.6	80.7	105.3	3.4*	70.6
Cn1c(-c2c(N)n(CCc3ccccc3)c3nc4ccccc4nc23)nc2ccccc21	72.2	48.8	87.1	36.4*	47.2
NC(=O)c1ccc(Br)c(S(=O)(=O)N2CCCCC2)c1	96.8	98.3	89.1	93.8	92.7
